“And” between values parts separate entries of the source, which are not always exact repeats. Equal values may be shown once. Read-outs that look alike come from different tables or passages of the source.
Key:
Format in all cases: binding
[1] = molecular target: D55C MelBSt mutant (Salmonella typhimurium, UniProt P30878, D55C); experiment: Thermal denaturation by CD spectroscopy; conditions: D55C MelBSt 10 µM, component at 50 mM in CD buffer, ellipticity at 210 nm
[2] = molecular target: WT MelBSt (Salmonella typhimurium, UniProt P30878); experiment: Thermal denaturation by CD spectroscopy; conditions: for 10% unfolding / 50% unfolding (Tm) / 90% unfolding: WT MelBSt 10 µM, component at 50 mM in CD buffer, ellipticity at 210 nm; for ΔTm: difference in Tm compared with apo
Summary of the method: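 Samples sat in a 1-mm cuvette. Ellipticity at 210 nm was recorded from 25–80°C at 1°C intervals, ramping 1°C/min, and expressed as percent unfolded. Tm is the half-maximal ellipticity decrease by curve fitting. Data are SEM; unpaired t test, P<0.05.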

[3] = molecular target: MelBSt (Salmonella typhimurium, UniProt P30878); conditions: for ΔΔH: from 15°C to 30°C
[4] = MelBSt with 100 mM NaCl (MelBSt/Na^+ binary complex), 15°C
[5] = MelBSt with 100 mM NaCl (MelBSt/Na^+ binary complex), 20°C
[6] = MelBSt with 100 mM NaCl (MelBSt/Na^+ binary complex), 25°C
[7] = MelBSt with 100 mM NaCl (MelBSt/Na^+ binary complex), 30°C
[8] = MelBSt with 100 mM NaCl (MelBSt/Na^+ binary complex), 35°C
[9] = apo MelBSt, range over 15°C, 20°C, 25°C and 30°C
[10] = binding to MelBSt/Na^+ binary complex
[11] = MelBSt with 50 mM melibiose (MelBSt/Mel binary complex), 15°C
[12] = MelBSt with 50 mM melibiose (MelBSt/Mel binary complex), 20°C
[13] = MelBSt with 50 mM melibiose (MelBSt/Mel binary complex), 25°C
[14] = MelBSt with 50 mM melibiose (MelBSt/Mel binary complex), 30°C
[15] = binding to MelBSt/Mel binary complex

OC[C@H]1O[C@H](OCC2O[C@@H](O)[C@H](O)[C@@H](O)[C@@H]2O)[C@H](O)[C@@H](O)[C@H]1O (some centres unmarked) [Mel, melibiose]
50% unfolding (Tm) [1]: >80 °C
10% unfolding [2]: 45.95 ± 0.47 °C
50% unfolding (Tm) [2]: 54.07 ± 0.07 °C
90% unfolding [2]: 64.24 ± 0.42 °C
ΔTm ([2]; WT MelBSt): 0.78 (<0.05) °C
Entropy change (−TΔS) [3, 4]: -2.3 ± 0.16 kcal/mol
Free energy change (ΔG) [3, 4]: -3.927 ± 0.0072 kcal/mol
Kd [3, 4]: 1050 ± 10 µM
ΔH [3, 4]: -1.54 ± 0.103 kcal/mol
Entropy change (−TΔS) [3, 5]: -1.76 ± 0.237 kcal/mol
Free energy change (ΔG) [3, 5]: -4.085 ± 0.0956 kcal/mol
Kd [3, 5]: 950 ± 130 µM
ΔH [3, 5]: -2.32 ± 0.141 kcal/mol
Entropy change (−TΔS) [3, 6]: -1.14 ± 0.0621 kcal/mol
Free energy change (ΔG) [3, 6]: -3.994 ± 0.0072 kcal/mol
Kd [3, 6]: 1180 ± 10 µM
ΔH [3, 6]: -2.861 ± 0.055 kcal/mol
Entropy change (−TΔS) [3, 7]: -0.712 ± 0.0741 kcal/mol
Free energy change (ΔG) [3, 7]: -3.956 ± 0.017 kcal/mol
Kd [3, 7]: 1410 ± 40 µM
ΔH [3, 7]: -3.243 ± 0.0574 kcal/mol
Entropy change (−TΔS) [3, 8]: -0.261 ± 0.055 kcal/mol
Free energy change (ΔG) [3, 8]: -3.879 ± 0.0478 kcal/mol
Kd [3, 8]: 1780 ± 140 µM
ΔH [3, 8]: -3.623 ± 0.105 kcal/mol
Entropy change (−TΔS) ([3]; apo MelBSt (main buffer), 15°C): 3.499 ± 1.03 kcal/mol
Free energy change (ΔG) ([3]; apo MelBSt (main buffer), 15°C): -2.694 ± 0.0645 kcal/mol
Kd ([3]; apo MelBSt (main buffer), 15°C): 9150 ± 1060 µM
ΔH ([3]; apo MelBSt (main buffer), 15°C): -6.193 ± 1.09 kcal/mol
ΔH ([3]; apo MelBSt (main buffer), 15°C, listed as melibiose): -6.193 kcal/mol
Entropy change (−TΔS) ([3]; apo MelBSt (main buffer), 20°C): 2.849 ± 1.19 kcal/mol
Free energy change (ΔG) ([3]; apo MelBSt (main buffer), 20°C): -2.71 ± 0.0621 kcal/mol
Kd ([3]; apo MelBSt (main buffer), 20°C): 9590 ± 1010 µM
ΔH ([3]; apo MelBSt (main buffer), 20°C): -5.559 ± 1.25 kcal/mol
Entropy change (−TΔS) ([3]; apo MelBSt (main buffer), 25°C): 2 ± 1.6 kcal/mol
Free energy change (ΔG) ([3]; apo MelBSt (main buffer), 25°C): -2.698 ± 0.139 kcal/mol
Kd ([3]; apo MelBSt (main buffer), 25°C): 10800 ± 2490 µM
ΔH ([3]; apo MelBSt (main buffer), 25°C): -4.694 ± 1.47 kcal/mol
Entropy change (−TΔS) ([3]; apo MelBSt (main buffer), 30°C): 1.34 ± 1.35 kcal/mol
Free energy change (ΔG) ([3]; apo MelBSt (main buffer), 30°C): -2.584 ± 0.0526 kcal/mol
Kd ([3]; apo MelBSt (main buffer), 30°C): 13800 ± 1180 µM
ΔH ([3]; apo MelBSt (main buffer), 30°C): -3.92 ± 1.3 kcal/mol
ΔH ([3]; apo MelBSt (main buffer), 30°C, listed as melibiose): -3.92 kcal/mol
ΔΔH ([3]; apo MelBSt): ~2.39 kcal/mol
Kd [3, 9]: 9000 to 13000 µM
binding free energy ΔG [3, 9]: -2.694 to -2.584 kcal/mol
−ΔSConf [3, 10]: 59.86 J/mol·K
−ΔSMix [3, 10]: 33.00 J/mol·K
−ΔSSolv [3, 10]: −108.78 J/mol·K
−ΔSSum at °25 C [3, 10]: −15.92 J/mol·K
−ΔSConf ([3]; binding to apo MelBSt): −169.20 J/mol·K
−ΔSMix ([3]; binding to apo MelBSt): 33.00 J/mol·K
−ΔSSolv ([3]; binding to apo MelBSt): 164.61 J/mol·K
−ΔSSum at °25 C ([3]; binding to apo MelBSt): 28.41 J/mol·K
ΔCp ([3]; binding to apo MelBSt, slope of ΔH versus temperature 15-30°C): 643.01 ± 26.92 J/mol·K

[Na+] [Na^+]
10% unfolding [1]: 46.35 ± 0.25 °C
50% unfolding (Tm) [1]: 56.75 ± 0.25 °C
90% unfolding [1]: 66.51 ± 0.31 °C
10% unfolding [2]: 49.07 ± 0.28 °C
50% unfolding (Tm) [2]: 54.83 ± 0.03 °C
90% unfolding [2]: 60.06 ± 0.29 °C
denaturation completed faster than in the absence of salt ([2]; WT MelBSt, above 60°C, nonspecific salt effect): 4–5 °C
ΔTm ([2]; WT MelBSt): 1.54 (<0.05) °C
Entropy change (−TΔS) [3, 11]: -3.009 ± 0.0621 kcal/mol
Free energy change (ΔG) [3, 11]: -5.566 ± 0.0478 kcal/mol
Kd [3, 11]: 60 ± 10 µM
ΔH [3, 11]: -2.557 ± 0.014 kcal/mol
Entropy change (−TΔS) [3, 12]: -1.94 ± 0.0072 kcal/mol
Free energy change (ΔG) [3, 12]: -5.554 ± 0.0406 kcal/mol
Kd [3, 12]: 70 ± 10 µM
ΔH [3, 12]: -3.619 ± 0.0359 kcal/mol
Entropy change (−TΔS) [3, 13]: -0.913 ± 0.0072 kcal/mol
Free energy change (ΔG) [3, 13]: -5.39 ± 0.196 kcal/mol
Kd [3, 13]: 120 ± 40 µM
ΔH [3, 13]: -4.479 ± 0.191 kcal/mol
Free energy change (ΔG) [3, 14]: -5.485 ± 0.177 kcal/mol
Kd [3, 14]: 120 ± 30 µM
ΔH [3, 14]: -5.299 ± 0.124 kcal/mol
difference in apo MelBSt binding affinities between Na^+ and melibiose ([3]; apo MelBSt): at least 20 fold
Entropy change (−TΔS) ([3]; apo MelBSt (main buffer), 15°C): 4.197 ± 0.311 kcal/mol
Free energy change (ΔG) ([3]; apo MelBSt (main buffer), 15°C): -4.345 ± 0.0932 kcal/mol
Kd ([3]; apo MelBSt (main buffer), 15°C): 510 ± 80 µM
ΔH ([3]; apo MelBSt (main buffer), 15°C): -8.544 kcal/mol and -8.544 ± 0.215 kcal/mol
Entropy change (−TΔS) ([3]; apo MelBSt (main buffer), 20°C): 2.404 ± 0.0048 kcal/mol
Free energy change (ΔG) ([3]; apo MelBSt (main buffer), 20°C): -4.333 ± 0.117 kcal/mol
Kd ([3]; apo MelBSt (main buffer), 20°C): 600 ± 100 µM
ΔH ([3]; apo MelBSt (main buffer), 20°C): -6.74 ± 0.103 kcal/mol
Entropy change (−TΔS) ([3]; apo MelBSt (main buffer), 25°C): 0.872 ± 0.0741 kcal/mol
Free energy change (ΔG) ([3]; apo MelBSt (main buffer), 25°C): -4.412 ± 0.1 kcal/mol
Kd ([3]; apo MelBSt (main buffer), 25°C): 590 ± 120 µM
ΔH ([3]; apo MelBSt (main buffer), 25°C): -5.284 ± 0.191 kcal/mol
Entropy change (−TΔS) ([3]; apo MelBSt (main buffer), 30°C): -0.473 ± 0.387 kcal/mol
Free energy change (ΔG) ([3]; apo MelBSt (main buffer), 30°C): -4.302 ± 0.0526 kcal/mol
Kd ([3]; apo MelBSt (main buffer), 30°C): 790 ± 70 µM
ΔH ([3]; apo MelBSt (main buffer), 30°C): -3.829 kcal/mol and -3.829 ± 0.335 kcal/mol
ΔΔH ([3]; apo MelBSt): ~4.78 kcal/mol
−ΔSConf [3, 15]: 148.74 J/mol·K
−ΔSMix [3, 15]: 33.00 J/mol·K
−ΔSSolv [3, 15]: −194.56 J/mol·K
−ΔSSum at °25 C [3, 15]: −12.82 J/mol·K
−ΔSConf ([3]; binding to apo MelBSt): −354.89 J/mol·K
−ΔSMix ([3]; binding to apo MelBSt): 33.00 J/mol·K
−ΔSSolv ([3]; binding to apo MelBSt): 334.13 J/mol·K
−ΔSSum at °25 C ([3]; binding to apo MelBSt): 12.24 J/mol·K
